Data reported in ChEMBL document CHEMBL2346664, “Synthesis, characterization and in vitro anticancer evaluation of novel 1,2,4-triazolin-3-one derivatives” (2013).

Columns and labels:
Assay type in all cases: functional
Malme-3M [1] = test: Growth inhibition of human MALME-3M cells assessed as cell growth at 10 '-5 M after 48 hrs by sulforhodamine B assay; conditions: read-out: Activity
MDA-MB-435 [2] = test: Growth inhibition of human MDA-MB-435 cells after 48 hrs by sulforhodamine B assay; conditions: MDA-MB-435, 48 h
Summary of the method: (§1)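 NCI 60-cell-line five-dose screen. Cells were plated at 5,000–40,000/well by doubling time and grown 24 h at 37 °C, 5% CO2. Time-zero plates were TCA-fixed. Drug from DMSO stock was tested at 0.01, 0.1, 1, 10 and 100 µM final for 48 h continuous exposure. Read-out was SRB at 515 nm. GI50 is the concentration giving 50% reduction in net protein increase versus untreated control.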

UACC-257 = test: Growth inhibition of human UACC257 cells assessed as cell growth at 10 '-5 M after 48 hrs by sulforhodamine B assay; conditions: UACC-257, 48 h, read-out: Activity
SNB-19 [3] = test: Growth inhibition of human SNB19 cells assessed as cell growth at 10 '-4 M after 48 hrs by sulforhodamine B assay; conditions: SNB-19, 48 h, read-out: Activity
SR [4] = test: Growth inhibition of human SR cells assessed as cell growth at 10 '-5 M after 48 hrs by sulforhodamine B assay; conditions: read-out: Activity
SK-MEL-2 = test: Growth inhibition of human SK-MEL-2 cells assessed as growth inhibition at 10 uM after 48 hrs by sulforhodamine B assay; conditions: SK-MEL-2, 48 h, read-out: GI
ACHN = test: Growth inhibition of human ACHN cells assessed as cell growth at 10 '-6 M after 48 hrs by sulforhodamine B assay; conditions: read-out: Activity
Summary of the method: (§2)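 Percent growth at each of the five concentrations of the 48 h continuous-exposure NCI SRB screen. Drug stocks were in DMSO at 400× the top final concentration and diluted in medium with gentamicin. Growth was calculated as [(Ti-Tz)/(C-Tz)]×100 when Ti ≥ Tz, or [(Ti-Tz)/Tz]×100 when Ti < Tz. Tz plates were fixed at drug addition; untreated wells served as control. Absorbance was read at 515 nm.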

U-251 = test: Growth inhibition of human U251 cells assessed as cell growth at 10 '-4 M after 48 hrs by sulforhodamine B assay; conditions: U-251, 48 h, read-out: Activity
Malme-3M [5] = test: Growth inhibition of human MALME-3M cells assessed as cell growth at 10 '-6 M after 48 hrs by sulforhodamine B assay; conditions: read-out: Activity
RPMI-8226 = test: Growth inhibition of human RPMI8226 cells assessed as growth inhibition at 10 uM after 48 hrs by sulforhodamine B assay; conditions: RPMI-8226, 48 h, read-out: GI
A498 = test: Growth inhibition of human A498 cells assessed as cell growth at 10 '-5 M after 48 hrs by sulforhodamine B assay; conditions: A498, 48 h, read-out: Activity; summary of the method: as §2
SNB-19 [6] = test: Growth inhibition of human SNB19 cells assessed as cell growth at 10 '-8 M after 48 hrs by sulforhodamine B assay; conditions: SNB-19, 48 h, read-out: Activity
SR [7] = test: Growth inhibition of human SR cells assessed as cell growth at 10 '-7 M after 48 hrs by sulforhodamine B assay; conditions: read-out: Activity
OVCAR-8 [8] = test: Growth inhibition of human OVCAR8 cells assessed as cell growth at 10 '-7 M after 48 hrs by sulforhodamine B assay; conditions: OVCAR-8, 48 h, read-out: Activity
CAKI-1 = test: Growth inhibition of human CAKI-1 cells assessed as cell growth at 10 '-8 M after 48 hrs by sulforhodamine B assay; conditions: CAKI-1, 48 h, read-out: Activity; summary of the method: as §2
SW-620 [9] = test: Growth inhibition of human SW620 cells assessed as cell growth at 10 '-5 M after 48 hrs by sulforhodamine B assay; conditions: SW-620, 48 h, read-out: Activity
MDA-MB-231 = test: Growth inhibition of human MDA-MB-231 cells assessed as cell growth at 10 '-6 M after 48 hrs by sulforhodamine B assay; conditions: MDA-MB-231, 48 h, read-out: Activity
SW-620 [10] = test: Growth inhibition of human SW620 cells assessed as cell growth at 10 '-8 M after 48 hrs by sulforhodamine B assay; conditions: SW-620, 48 h, read-out: Activity
[11] = Growth inhibition of human EKVX cells assessed as cell growth at 10 '-8 M after 48 hrs by sulforhodamine B assay; conditions: read-out: Activity
HCT-15 = test: Growth inhibition of human HCT15 cells assessed as growth inhibition at 10 uM after 48 hrs by sulforhodamine B assay; conditions: HCT-15, 48 h, read-out: GI
SK-MEL-5 [12] = test: Growth inhibition of human SK-MEL-5 cells assessed as growth inhibition at 10 uM after 48 hrs by sulforhodamine B assay; conditions: SK-MEL-5, 48 h, read-out: GI
MDA-MB-435 [13] = test: Growth inhibition of human MDA-MB-435 cells assessed as cell growth at 10 '-6 M after 48 hrs by sulforhodamine B assay; conditions: MDA-MB-435, 48 h, read-out: Activity
BT-549 = test: Growth inhibition of human BT549 cells assessed as cell growth at 10 '-7 M after 48 hrs by sulforhodamine B assay; conditions: BT-549, 48 h, read-out: Activity; summary of the method: as §2
IGROV-1 = test: Growth inhibition of human IGROV1 cells assessed as growth inhibition at 10 uM after 48 hrs by sulforhodamine B assay; conditions: IGROV-1, 48 h, read-out: GI
PC-3 = test: Growth inhibition of human PC3 cells assessed as cell growth at 10 '-6 M after 48 hrs by sulforhodamine B assay; conditions: PC-3, 48 h, read-out: Activity
[14] = Growth inhibition of human EKVX cells assessed as cell growth at 10 '-6 M after 48 hrs by sulforhodamine B assay; conditions: read-out: Activity
LOX IMVI = test: Growth inhibition of human LOXIMVI cells assessed as cell growth at 10 '-4 M after 48 hrs by sulforhodamine B assay; conditions: read-out: Activity
NCI-H23 = test: Growth inhibition of human NCI-H23 cells assessed as cell growth at 10 '-8 M after 48 hrs by sulforhodamine B assay; conditions: NCI-H23, 48 h, read-out: Activity
SNB-75 = test: Growth inhibition of human SNB75 cells assessed as cell growth at 10 '-6 M after 48 hrs by sulforhodamine B assay; conditions: SNB-75, 48 h, read-out: Activity
OVCAR-4 = test: Growth inhibition of human OVCAR4 cells assessed as cell growth at 10 '-6 M after 48 hrs by sulforhodamine B assay; conditions: OVCAR-4, 48 h, read-out: Activity
HCT-116 = test: Growth inhibition of human HCT116 cells after 48 hrs by sulforhodamine B assay; conditions: HCT-116, 48 h; summary of the method: as §1
SK-MEL-5 [15] = test: Growth inhibition of human SK-MEL-5 cells assessed as cell growth at 10 '-7 M after 48 hrs by sulforhodamine B assay; conditions: SK-MEL-5, 48 h, read-out: Activity
OVCAR-8 [16] = test: Growth inhibition of human OVCAR8 cells assessed as cell growth at 10 '-8 M after 48 hrs by sulforhodamine B assay; conditions: OVCAR-8, 48 h, read-out: Activity
[17] = read-out: LD50 (the source's name)

Q: With Cc1cc(=O)oc2cc(OCCn3c(C)nn(-c4ccc(Cl)cc4)c3=O)ccc12 as the molecule, how does the growth at 10 µM (Malme-3M [1]) read?
A: Its growth at 10 µM is 28%.

Q: And the GI50 (MDA-MB-435 [2])?
A: The GI50 was 2690 nM.

Q: And the TGI (MDA-MB-435 [2])?
A: The TGI was 8370 nM.

Q: What about the CC50 (MDA-MB-435 [2]; [17]) of the same molecule?
A: Its CC50 is over 1000 nM.

Q: And the growth at 10 µM (UACC-257)?
A: The growth at 10 µM was 40%.

Q: And the growth at 100 µM (SNB-19 [3])?
A: Its growth at 100 µM is 20%.

Q: What about the growth at 10 µM (SR [4]) of the same molecule?
A: The growth at 10 µM was -6%.

Q: What about the inhibition of growth at 10 µM (SK-MEL-2) of the same molecule?
A: The inhibition of growth at 10 µM was 96.5%.

Q: And the growth at 1 µM (ACHN)?
A: Its growth at 1 µM is 95%.

Q: What about the growth at 100 µM (U-251) of the same molecule?
A: Its growth at 100 µM is -4%.

Q: And the growth at 1 µM (Malme-3M [5])?
A: Its growth at 1 µM is 82%.

Q: And the inhibition of growth at 10 µM (RPMI-8226)?
A: Its inhibition of growth at 10 µM is 69%.

Q: And the growth at 10 µM (A498)?
A: The growth at 10 µM was 8%.

Q: What about the growth at 0.01 µM (SNB-19 [6]) of the same molecule?
A: Its growth at 0.01 µM is 92%.

Q: What about the growth at 0.1 µM (SR [7]) of the same molecule?
A: Its growth at 0.1 µM is 99%.

Q: What about the growth at 0.1 µM (OVCAR-8 [8]) of the same molecule?
A: Its growth at 0.1 µM is 98%.

Q: What about the growth at 0.01 µM (CAKI-1) of the same molecule?
A: The growth at 0.01 µM was 97%.

Q: And the growth at 10 µM (SW-620 [9])?
A: The growth at 10 µM was 16%.

Q: What about the growth at 1 µM (MDA-MB-231) of the same molecule?
A: The growth at 1 µM was 66%.

Q: And the growth at 0.01 µM (SW-620 [10])?
A: The growth at 0.01 µM was 99%.

Q: And the growth at 0.01 µM [11]?
A: The growth at 0.01 µM was 96%.

Q: And the inhibition of growth at 10 µM (HCT-15)?
A: The inhibition of growth at 10 µM was 82.3%.

Q: What about the inhibition of growth at 10 µM (SK-MEL-5 [12]) of the same molecule?
A: The inhibition of growth at 10 µM was 89.2%.

Q: What about the growth at 1 µM (MDA-MB-435 [13]) of the same molecule?
A: The growth at 1 µM was -8%.

Q: What about the growth at 0.1 µM (BT-549) of the same molecule?
A: Its growth at 0.1 µM is 104%.

Q: What about the inhibition of growth at 10 µM (IGROV-1) of the same molecule?
A: The inhibition of growth at 10 µM was 40.3%.

Q: And the growth at 1 µM (PC-3)?
A: Its growth at 1 µM is 74%.

Q: What about the growth at 1 µM [14] of the same molecule?
A: Its growth at 1 µM is 88%.

Q: What about the growth at 100 µM (LOX IMVI) of the same molecule?
A: Its growth at 100 µM is 30%.

Q: And the growth at 0.01 µM (NCI-H23)?
A: The growth at 0.01 µM was 98%.

Q: What about the growth at 1 µM (SNB-75) of the same molecule?
A: Its growth at 1 µM is 74%.

Q: And the growth at 1 µM (OVCAR-4)?
A: Its growth at 1 µM is 88%.

Q: And the GI50 (HCT-116)?
A: The GI50 was 3570 nM.

Q: And the TGI (HCT-116)?
A: The TGI was over 1000 nM.

Q: And the CC50 (HCT-116; [17])?
A: Its CC50 is over 1000 nM.

Q: And the growth at 0.1 µM (SK-MEL-5 [15])?
A: The growth at 0.1 µM was 92%.

Q: What about the growth at 0.01 µM (OVCAR-8 [16]) of the same molecule?
A: The growth at 0.01 µM was 95%.
